Experimental data taken from ChEMBL document CHEMBL1828575, “Design, synthesis and antiproliferative activities of biarylolefins based on polyhydroxylated and carbohydrate scaffolds” (Eur J Med Chem, 2011).

Tests used:
Format in all cases: functional
[1] = tested on: RXF 393; assay: Antitumor activity against human RXF393 cells after 48 hrs by SRB assay; conditions: RXF 393, 48 h
Procedure, shortened: (§1)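 NCI60 panel in RPMI 1640 with 5% FBS and 2 mM L-glutamine. Cells were plated at 5000–40,000/well by doubling time, held 24 h, then time-zero plates were TCA-fixed. Five concentrations (10-fold or half-log dilutions of DMSO stocks) were applied for 48 h at 37 °C, 5% CO2. Cells were fixed with cold TCA (10% final adherent, 16% suspension) and stained with 0.4% SRB. Bound dye was dissolved in 10 mM Tris and read at 515 nm. GI50, TGI and LC50 were calculated per line.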

[2] = tested on: RPMI-8226; assay: Cytotoxicity against human RPMI8226 cells assessed as cellular growth at 10 uM after 48 hrs by SRB assay
Procedure, shortened: (§2)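 NCI-60 panel lines grown in RPMI 1640 with 5% FBS and 2 mM L-glutamine. Plated at 5000–40,000 cells/well and preincubated 24 h at 37 °C, 5% CO₂, with time-zero plates fixed in TCA. Compounds, dissolved in DMSO and diluted in medium, were applied for 48 h. Cells were TCA-fixed (10% final for adherent, 16% for suspension) and stained with 0.4% SRB in 1% acetic acid. Dye was solubilised in 10 mM Tris base and read at 515 nm; growth was expressed as a percentage of untreated control.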

[3] = tested on: SW-620; assay: Antitumor activity against human SW620 cells after 48 hrs by SRB assay; conditions: SW-620, 48 h
Procedure, shortened: (§3)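 NCI60 panel cells grown in RPMI 1640 with 5% FBS and 2 mM L-glutamine, plated at 5000–40,000 cells/well and preincubated 24 h at 37 °C, 5% CO₂. Compound was added from DMSO at five concentrations, 10-fold or 1/2 log dilutions, then incubated 48 h.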

[4] = tested on: NCI-H226; assay: Cytotoxicity against human NCI-H226 cells assessed as cellular growth at 10 uM after 48 hrs by SRB assay; procedure, shortened: as §2
[5] = tested on: A549; assay: Antitumor activity against human A549 cells after 48 hrs by SRB assay; conditions: A549, 48 h; procedure, shortened: as §1
[6] = tested on: SNB-19; assay: Antitumor activity against human SNB19 cells after 48 hrs by SRB assay; conditions: SNB-19, 48 h; procedure, shortened: as §3
[7] = tested on: IGROV-1; assay: Antitumor activity against human IGROV1 cells after 48 hrs by SRB assay; conditions: IGROV-1, 48 h; procedure, shortened: as §1
[8] = tested on: OVCAR-4; assay: Cytotoxicity against human OVCAR4 cells assessed as cellular growth at 10 uM after 48 hrs by SRB assay; procedure, shortened: as §2
[9] = tested on: EKVX; assay: Cytotoxicity against human EKVX cells assessed as cellular growth at 10 uM after 48 hrs by SRB assay
Procedure, shortened: (§4)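 NCI60 single-dose screen of cells in RPMI 1640 with 5% FBS and 2 mM L-glutamine, preincubated 24 h at 37 °C, 5% CO₂. Cells were then exposed 48 h to compound added from DMSO stock. TCA-fixed, stained with 0.4% SRB in 1% acetic acid, dye solubilised in 10 mM Tris base and read at 515 nm. Growth is given as percent of untreated control.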

[10] = tested on: TK-10; assay: Cytotoxicity against human TK10 cells assessed as cellular growth at 10 uM after 48 hrs by SRB assay; procedure, shortened: as §2
[11] = tested on: K562; assay: Cytotoxicity against human K562 cells assessed as cellular growth at 10 uM after 48 hrs by SRB assay; procedure, shortened: as §4
[12] = tested on: OVCAR-8; assay: Cytotoxicity against human OVCAR8 cells assessed as cellular growth at 10 uM after 48 hrs by SRB assay; procedure, shortened: as §2
[13] = tested on: UACC-62; assay: Cytotoxicity against human UACC62 cells assessed as cellular growth at 10 uM after 48 hrs by SRB assay; procedure, shortened: as §2
[14] = tested on: MDA-MB-231; assay: Antitumor activity against human MDA-MB-231 cells after 48 hrs by SRB assay; conditions: MDA-MB-231, 48 h; procedure, shortened: as §1
[15] = tested on: SN12C; assay: Cytotoxicity against human SN12C cells assessed as cellular growth at 10 uM after 48 hrs by SRB assay; procedure, shortened: as §2
[16] = tested on: NCI-H322M; assay: Cytotoxicity against human NCI-H322M cells assessed as cellular growth at 10 uM after 48 hrs by SRB assay; procedure, shortened: as §2
[17] = tested on: PC-3; assay: Cytotoxicity against human PC3 cells assessed as cellular growth at 10 uM after 48 hrs by SRB assay; procedure, shortened: as §2
[18] = tested on: SK-MEL-2; assay: Antitumor activity against human SK-MEL-2 cells after 48 hrs by SRB assay; conditions: SK-MEL-2, 48 h; procedure, shortened: as §3
[19] = tested on: DU-145; assay: Antitumor activity against human DU145 cells after 48 hrs by SRB assay; conditions: DU-145, 48 h; procedure, shortened: as §1
[20] = tested on: UACC-257; assay: Antitumor activity against human UACC257 cells after 48 hrs by SRB assay; conditions: UACC-257, 48 h; procedure, shortened: as §3
[21] = tested on: OVCAR-5; assay: Cytotoxicity against human OVCAR5 cells assessed as cellular growth at 10 uM after 48 hrs by SRB assay; procedure, shortened: as §2
[22] = Cytotoxicity against human NCI60 cells assessed as cellular growth at 10 uM after 48 hrs by SRB assay relative to untreated control; procedure, shortened: as §2
[23] = tested on: BT-549; assay: Cytotoxicity against human BT549 cells assessed as cellular growth at 10 uM after 48 hrs by SRB assay; procedure, shortened: as §4
[24] = tested on: SF-539; assay: Cytotoxicity against human SF539 cells assessed as cellular growth at 10 uM after 48 hrs by SRB assay; procedure, shortened: as §2
[25] = tested on: NCI-H522; assay: Cytotoxicity against human NCI-H522 cells assessed as cellular growth at 10 uM after 48 hrs by SRB assay; procedure, shortened: as §2
[26] = tested on: ACHN; assay: Antitumor activity against human ACHN cells after 48 hrs by SRB assay; procedure, shortened: as §1
[27] = read-out: LC50 (the source's name)
[28] = read-out: pLC50 (the source's name) (converted)

Structure (SMILES): COc1cc(/C(=C2\O[C@@H]([C@H]3COC(C)(C)O3)[C@H]3OC(C)(C)O[C@@H]23)c2ccc3ccccc3c2)cc(OC)c1OC
- GI50 [1]: 2.54 µM
- TGI [1]: 5.99 µM
- CC50 [1, 27]: 32.6 µM
- Activity [2]: 36.83%
- GI50 ([3]; read-out: GI50): 4.31 µM
- CC50 [3, 27]: > 100 µM
- TGI ([3]; read-out: TGI): > 100 µM
- GI50 ([3]; read-out: pGI50 (converted)): 4.27 µM
- CC50 [3, 28]: > 100 µM
- TGI ([3]; read-out: pTGI): > 100 µM
- Activity [4]: 66.92%
- GI50 ([5]; read-out: GI50): 3.09 µM
- CC50 [5, 27]: > 100 µM
- TGI ([5]; read-out: TGI): 9.55 µM
- GI50 ([5]; read-out: pGI50 (converted)): 3.09 µM
- CC50 [5, 28]: > 100 µM
- TGI ([5]; read-out: pTGI (converted)): 9.55 µM
- GI50 [6]: 2.49 µM
- TGI [6]: 6.08 µM
- CC50 [6, 27]: > 100 µM
- GI50 ([7]; read-out: GI50): 3.3 µM
- CC50 [7, 27]: > 100 µM
- TGI ([7]; read-out: TGI): > 100 µM
- GI50 ([7]; read-out: pGI50 (converted)): 2.82 µM
- CC50 [7, 28]: > 100 µM
- TGI ([7]; read-out: pTGI): > 100 µM
- Activity [8]: 25.7%
- Activity [9]: 53.7%
- Activity [10]: 22.74%
- Activity [11]: 28.12%
- Activity [12]: 18.91%
- Activity [13]: 46.5%
- GI50 [14]: 6.28 µM
- TGI [14]: 69.7 µM
- CC50 [14, 27]: > 100 µM
- Activity [15]: 24.83%
- Activity [16]: 55.06%
- Activity [17]: 26.98%
- GI50 [18]: 1.53 µM
- TGI [18]: 4.12 µM
- CC50 [18, 27]: 24.1 µM
- GI50 ([19]; read-out: GI50): 4.33 µM
- CC50 [19, 27]: > 100 µM
- TGI ([19]; read-out: TGI): > 100 µM
- GI50 ([19]; read-out: pGI50 (converted)): 4.37 µM
- CC50 [19, 28]: > 100 µM
- TGI ([19]; read-out: pTGI (converted)): > 100 µM
- GI50 ([20]; read-out: GI50): 4.28 µM
- CC50 [20, 27]: > 100 µM
- TGI ([20]; read-out: TGI): 23.8 µM
- GI50 ([20]; read-out: pGI50 (converted)): 4.27 µM
- CC50 [20, 28]: > 100 µM
- TGI ([20]; read-out: pTGI (converted)): 24 µM
- Activity [21]: 38.17%
- Activity [22]: 30%
- Activity [23]: 22.16%
- Activity [24]: 26.42%
- Activity [25]: 8.05%
- GI50 ([26]; read-out: GI50): 4.39 µM
- CC50 [26, 27]: > 100 µM
- TGI ([26]; read-out: TGI): > 100 µM
- GI50 ([26]; read-out: pGI50 (converted)): 4.57 µM
- CC50 [26, 28]: > 100 µM
- TGI ([26]; read-out: pTGI): > 100 µM
